Compounds with a hit are over-represented: about 4.7% of the library has one in this group of screens.
Mdm2 MdmX PPI: human Mdm2/MdmX binding inhibition | SaOS-2 split-luciferase Mdm2/MdmX complementation, luminescence | hit rate 3% among 330,000 | AID 485346 | inhibition, % at 8 µM | O15151+Q00987;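 active means inhibition of at least 50% at 8 µM in the primary screen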
Target sequence (O15151 whole entry, looked up): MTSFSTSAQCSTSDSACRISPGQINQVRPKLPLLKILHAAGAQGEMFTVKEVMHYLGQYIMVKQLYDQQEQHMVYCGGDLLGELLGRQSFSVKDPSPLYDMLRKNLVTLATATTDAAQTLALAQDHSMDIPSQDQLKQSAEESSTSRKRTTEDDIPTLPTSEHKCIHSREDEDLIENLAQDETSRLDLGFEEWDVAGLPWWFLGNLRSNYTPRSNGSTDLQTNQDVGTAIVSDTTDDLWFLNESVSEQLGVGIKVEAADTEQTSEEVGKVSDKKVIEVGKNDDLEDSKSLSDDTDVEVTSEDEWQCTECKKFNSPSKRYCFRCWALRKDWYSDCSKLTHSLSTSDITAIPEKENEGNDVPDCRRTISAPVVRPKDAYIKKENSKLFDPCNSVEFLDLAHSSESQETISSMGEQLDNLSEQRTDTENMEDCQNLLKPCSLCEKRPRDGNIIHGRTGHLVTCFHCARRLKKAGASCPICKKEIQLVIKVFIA
Target sequence (Q00987 whole entry, looked up): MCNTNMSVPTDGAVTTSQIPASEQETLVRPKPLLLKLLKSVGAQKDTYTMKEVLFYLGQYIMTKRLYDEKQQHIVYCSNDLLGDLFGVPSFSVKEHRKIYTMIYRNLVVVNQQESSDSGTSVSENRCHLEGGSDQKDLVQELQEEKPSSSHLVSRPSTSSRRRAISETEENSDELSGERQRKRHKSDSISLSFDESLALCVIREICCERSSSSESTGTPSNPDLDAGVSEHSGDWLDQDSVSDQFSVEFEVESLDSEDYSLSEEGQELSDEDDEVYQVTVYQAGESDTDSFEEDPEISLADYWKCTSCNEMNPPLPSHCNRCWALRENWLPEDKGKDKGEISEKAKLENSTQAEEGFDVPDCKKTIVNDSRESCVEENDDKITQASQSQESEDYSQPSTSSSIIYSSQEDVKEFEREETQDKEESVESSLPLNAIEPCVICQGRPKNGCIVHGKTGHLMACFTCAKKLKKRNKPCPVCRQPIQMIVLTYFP
VIM-2 inhibitor: blocks Pseudomonas aeruginosa VIM-2 metallo-beta-lactamase; purified VIM-2, nitrocefin hydrolysis, epi-absorbance fluorescence; inhibition, % at 5.6 µM; hit rate 0.89% among 290,000; AID 1527;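 active means inhibition above the mean of all tested compounds plus 3 SD, cutoff set per screening run, cut at about 7.5% in these data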;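 further: red hydrolysis product quenches plate fluorescence so inhibitors raise well fluorescence; 0% = enzyme with DMSO and 100% = DMSO without enzyme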
Jurkat NFkB inh: inhibitors of the PMA/ionomycin-induced NF-kB reporter in Jurkat cells; PMA/ionomycin-induced NF-kB luciferase reporter, luminescence; inhibition, % at 4 µM; hit rate 0.53% among 330,000; AID 435003; in the data active means inhibition above about 50%
aSyn UTR inh: 5' untranslated region of α-synuclein, MLPCN primary screen | hit rate 0.82% among 300,000 | inhibition, % (tested at 7.5 µM) | alpha-synuclein 5'UTR reporter, inhibitor activity | AID 1813; in the data active means inhibition above about 60%;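 further: H4 neuroglioblastoma cells stably carrying SNCA 5'UTR luciferase fusion; 0% = DMSO wells and 100% = positive control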
697 NFkB inh: lowers PMA/ionomycin-induced NF-kB signal in 697 B cells; 697 B-cell NF-kB luciferase reporter, 16 h; inhibition, % at 4 µM; hit rate 0.33% among 330,000; AID 435022; in the data active means inhibition above about 35%
IMP-1 inhibitor: blocks Pseudomonas aeruginosa IMP-1 metallo-beta-lactamase. purified IMP-1, nitrocefin hydrolysis, epi-absorbance fluorescence. inhibition, % at 5.6 µM. hit rate 0.45% among 290,000. AID 1556;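 active means inhibition above the mean plus 3 SD of all compounds in the same screening run, cut at about 4.5% in these data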;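 further: 0% = IMP-1 with DMSO and 100% = DMSO wells lacking enzyme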
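System: Purified IMP-1 | Read-out basis: Percent enzyme inhibition | Controls: IMP-1 with DMSO as 0%, enzyme-free DMSO as 100% | Replicates: One well per compound | Doses: 5.6 µM nominal single concentration | Detection: Epi-absorbance fluorescence, 480 nm excitation, 530 nm emission | Incubation: 25 °C, 15 min preincubation, 25 min reaction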
Jurkat NFkB conf: lowers PMA/ionomycin-induced NF-kB signal in Jurkat cells. shares compounds with Jurkat NFkB inh. Jurkat NF-kB luciferase, 16 h. inhibition, % at 4 µM. hit rate 27% among 2,700. AID 435020;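 active means inhibition reaching about 45% at 4 µM in either replicate, limit read from the data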;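 further: plate controls were PMA/ionomycin stimulated DMSO wells for no effect and unstimulated DMSO wells for full effect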
697 NFkB conf: inhibitors of the PMA/ionomycin-induced NF-kB reporter in 697 B cells, retest; shares compounds with 697 NFkB inh; 697 B-cell NF-kB luciferase, 16 h; inhibition, % at 4 µM; hit rate 35% among 2,000; AID 449746; in the data active means inhibition mostly above about 28%, no sharp cut-off; inactive means mostly below about 22%
Mdm2-MdmX conf: human Mdm2/MdmX binding inhibition, confirmed. hit rate 55% among 10,000. inhibition, % at 8 µM. shares compounds with Mdm2 MdmX PPI. luminescent assay; in the data active means inhibition above about 40%
Full FLuc ctr: full-length luciferase inhibition in Mdm2/MdmX counter-screen; shares compounds with Mdm2 MdmX PPI; SaOS-2 full-length luciferase counterscreen, luminescence; inhibition, % at 8 µM; hit rate 77% among 6,200;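 active means mean inhibition at 8 µM reaching about 37%, which flags the compound as non-specific, limit read from the data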;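 further: p53-null SaOS-2 cells with luciferase driven by a doxycycline-inducible promoter; compound on cells about two nights before reading with doxycycline added after day one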
* hit, by the source's call; . = no result shown.

SMILES	Mdm2 MdmX PPI	VIM-2 inhibitor	Jurkat NFkB inh	aSyn UTR inh	697 NFkB inh	IMP-1 inhibitor	Jurkat NFkB conf	Mdm2-MdmX conf	Full FLuc ctr	others
Cc1ccc(-n2nc3c(=O)n(CC(=O)NC(C)CCc4ccccc4)nc(C)c3c2C)cc1 (configuration not stated)	50.1*	-1.9	52.7*	27.3	16.2	-3.3	62.9*	9.2	.
C/C(=N\NC(=O)C(C)Oc1ccc([N+](=O)[O-])cc1)c1ccccn1 (configuration not stated)	53.9*	-2.1	61.0*	72.3*	-14.0	-5.1	12.8	31.6	.
CC(C)(C)c1ccc(-c2nc(-c3ccncc3)no2)cc1	-9.9	0.2	-192.7	38.1	-354.5	-1.1	-69.0	.	.	697 NFkB conf=-379.0
COC(=O)[C@@H](Cc1c[nH]c2ccccc12)NC(=O)CCC(=O)c1ccc(Br)cc1	-8.1	0.7	-9.5	-2.4	12.8	-2.7	.	.	.
C=CCn1c(SCC(=O)N2CCOCC2)nc2scc(-c3ccco3)c2c1=O	13.6	0.6	2.6	6.0	-13.3	-2.1	.	.	.
O=C1C(=O)c2ccc(-c3ccccc3)cc2-c2ccccc21	84.1*	1.8	52.5*	118.6*	21.3	-5.1	23.6	100.2*	52.0*
COc1ccc(N2CC(C(=O)N/N=C/c3ccc(C)cc3)CC2=O)cc1 (configuration not stated)	51.6*	-3.3	55.4*	-23.3	-36.9	-5.7	18.1	61.8*	53.4*
O=C(/C=C/Nc1ccc(F)cc1F)c1ccc(Br)cc1	-91.2	.	-166.9	-19.4	-255.2	.	-30.0	.	.	697 NFkB conf=-62.3
CC(=O)Nc1cccc(NC(=O)C(=O)NCC(c2ccco2)N2CCc3ccccc32)c1 (configuration not stated)	11.8	.	-11.1	6.6	-40.3	.	.	.	.
O=C(Nc1ccc([N+](=O)[O-])cc1)Nc1ccon1	66.2*	-0.8	63.0*	74.0*	19.8	-0.6	46.4	66.7*	73.1*
CCCCCCCCn1c2c(c(=N)c3ccccc31)CCC2	85.1*	-0.8	99.1*	58.7	25.9	-3.7	68.7*	85.7*	27.2
Cc1nn(-c2ccccc2Cl)c(Cl)c1/C=N/Nc1nc2ccccc2s1	87.4*	-2.7	67.4*	68.6*	-222.8	-2.1	85.5*	95.8*	56.2*
COc1ccc(Cl)cc1NC(=O)CN(C)CC(=O)Nc1ccccc1N1CCOCC1	57.9*	-1.9	63.2*	111.8*	-28.2	-3.4	43.4	54.7*	65.5*
COc1cc(NC(=O)c2csc(N)n2)cc(C(=O)Nc2cccc(C(F)(F)F)c2)c1	59.1*	.	63.8*	33.9	-33.3	.	-1.0	56.7*	60.3*
CC(C)(C)c1ccc(Oc2ccc(NC(=O)c3ccco3)cn2)cc1	56.1*	-4.4	53.0*	-10.6	-143.3	-0.9	39.8	39.2	69.2*
O=C(NC(=S)Nc1ccccn1)c1ccc(-c2ccccc2)cc1	-28.8	-6.7	-188.1	-30.8	-287.1	-3.0	-55.0	.	.	697 NFkB conf=-431.9
Cc1ccc(N2C(=O)C(Cl)=C(N3CCCCCC3)C2=O)c(C)c1	24.5	-0.2	-5.6	7.9	-14.2	-1.4	.	.	.
CCCCN(C)C(=O)c1cc2cc3ccc(OC)cc3nc2s1	-161.8	3.7	-185.1	-4.3	-275.4	0.9	-132.4	.	.	697 NFkB conf=-265.9
Cn1c(SCC(=O)N=Nc2c(O)[nH]c3ccccc23)nc2ccccc21	2.5	-0.4	-1.1	-5.7	28.1	-3.5	.	.	.
O=C(/C=C\Nc1ccccn1)c1ccc(Cl)cc1	36.6	-1.6	-73.0	.	-284.2	-2.5	.	.	.	697 NFkB conf=-238.4
COc1ccc(NS(=O)(=O)c2cc(NC(=O)c3ccc(=O)[nH]c3)ccc2N2CCCC2)cc1	82.1*	-0.7	62.8*	-49.7	-45.8	-0.3	18.8	72.8*	43.5*
CCOC(=O)c1ccc2nc(Nc3nc4ccc(F)cc4s3)sc2c1	82.4*	-2.2	55.6*	13.3	10.3	-0.7	84.5*	59.6*	11.4
CCCCCn1c2c(c(=N)c3ccccc31)CCC2	59.5*	1.4	74.1*	50.7	34.7	0.1	47.5*	30.7	.
Cc1cc(C)n(-c2ccc(C(=O)OCC(=O)N3CCN(c4ccccc4)CC3)cc2)n1	14.4	.	-13.4	.	2.2	.	.	.	.
O=c1cc(-c2cccc(F)c2)[nH]c2ccccc12	52.1*	-0.9	72.4*	86.6*	-26.1	-1.9	62.2*	74.6*	77.8*
SMILES	Mdm2 MdmX PPI	VIM-2 inhibitor	Jurkat NFkB inh	aSyn UTR inh	697 NFkB inh	IMP-1 inhibitor	Jurkat NFkB conf	Mdm2-MdmX conf	Full FLuc ctr	others
COc1ccc(NC(=O)c2ccc(CN3CCN(c4ccccc4)CC3)cc2)cc1	38.2	-3.2	47.9	7.3	-2.1	0.0	.	.	.
CCc1ccc(/C=N/NC(=O)c2cc(-c3ccncc3)nc3ccccc23)s1	52.3*	-4.3	63.4*	83.2*	-74.8	-5.1	49.8*	62.3*	80.4*
COCC(C)Nc1ncnc2c1cnn2-c1ccc(Cl)cc1 (configuration not stated)	-70.9	-1.1	-174.8	-132.4	-191.1	-3.0	-100.5	.	.
O=C(O)c1cccc(COc2ccc3c(c2)CCC3)c1	68.3*	-0.3	70.0*	80.6*	61.5*	-3.4	63.9*	78.2*	24.1	697 NFkB conf=45.1*
Cc1ccc(-c2csc(Nc3ccccn3)n2)cc1	-115.3	-1.8	-153.9	-27.3	-370.6	-3.1	-9.2	.	.	697 NFkB conf=-257.5
Clc1ccc2c(c1)C(C1=NCCN1)c1ccccc1CS2 (configuration not stated)	50.9*	-2.7	63.4*	78.7*	4.9	-3.8	42.8*	52.6*	47.5*
CSc1nnc(-c2sc3cc(C(F)(F)F)cnc3c2-c2ccccc2)n1C	67.2*	-0.7	55.6*	-36.5	-12.7	-1.4	17.1	48.4*	50.2*
Fc1ccc(-c2csc(Nc3ccccn3)n2)c(F)c1	-214.3	-1.5	-168.1	-101.5	-295.2	-0.8	-119.4	.	.	697 NFkB conf=-160.4
Nc1ccc2c(c1)C(=O)C(=O)c1ccccc1-2	98.3*	7.5	83.7*	129.7*	5.2	-4.5	24.3	99.1*	0.8
CCOC(=O)c1ccc(S(=O)(=O)NCCNCc2ccccc2)cc1	-12.5	.	-1.6	.	13.8	.	.	.	.
CN(CC(=O)N(C)CC(=O)Nc1c(Cl)cccc1Cl)Cc1ccc(Br)s1	-5.4	.	-5.8	.	8.4	.	.	.	.
COc1ccc2oc(=O)c(C(=O)Nc3ccccc3O)cc2c1	-240.5	-0.5	-200.6	-3.4	-279.5	0.0	-107.7	.	.	697 NFkB conf=-296.4

Screens from PubChem.
